Measurements published in ChEMBL document CHEMBL2311425, “Histone deacetylase (HDAC) inhibitors with a novel connecting unit linker region reveal a selectivity profile for HDAC4 and HDAC5 with improved activity against chemoresistant cancer cells” (J Med Chem, 2013).

How the values were obtained:
[1] = tested on: MDA-MB-231; test: Potentiation of 25 uM cisplatin-induced toxicity in 1 uM cisplatin resistant human MDA-MB-231 cells at 0.25 uM pretreated for 48 hrs followed by 1 uM cisplatin treatment by MTT assay; type: functional
[2] = tested on: CAL-27; test: Potentiation of 1 uM cisplatin-induced toxicity in 1 uM cisplatin resistant human CAL27 cells at 1.5 uM pretreated for 48 hrs followed by 1 uM cisplatin treatment by MTT assay; type: functional
[3] = tested on: KYSE-510; test: Potentiation of cisplatin-induced toxicity in cisplatin resistant human KYSE-510 cells at 1 uM pretreated for 48 hrs followed by cisplatin treatment by MTT assay; type: functional
Procedure, shortened: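 Resistant sublines pretreated 48 h with 1 μM HDAC inhibitor, then cisplatin over a concentration range for 72 h; MTT viability read at 544/690 nm. Cisplatin IC50 from four-parameter logistic fit of pooled data (≥3 experiments, triplicate); shift factor = IC50 of cisplatin alone divided by IC50 of the combination.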

[4] = target: T1, Histone deacetylase 11 (Homo sapiens, UniProt Q96DB2); test: Inhibition of human HDAC11 by fluorescence assay
T1 sequence (Q96DB2 whole entry): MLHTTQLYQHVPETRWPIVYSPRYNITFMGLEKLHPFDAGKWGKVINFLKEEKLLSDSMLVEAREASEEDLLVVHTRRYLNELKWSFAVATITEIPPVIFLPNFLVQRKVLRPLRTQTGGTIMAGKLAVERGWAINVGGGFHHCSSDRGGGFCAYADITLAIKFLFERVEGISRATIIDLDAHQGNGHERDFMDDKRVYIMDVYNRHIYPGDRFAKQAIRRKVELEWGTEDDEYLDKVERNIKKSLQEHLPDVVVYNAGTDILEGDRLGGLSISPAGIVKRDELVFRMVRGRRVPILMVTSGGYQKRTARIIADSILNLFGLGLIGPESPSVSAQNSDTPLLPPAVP

[5] = tested on: MDA-MB-231; test: Cytotoxicity against cisplatin resistant human MDA-MB-231 cells after 72 hrs by MTT assay; type: functional, cell-based; details: MDA-MB-231, 72 h
[6] = tested on: A2780; test: Potentiation of 20 uM cisplatin-induced toxicity in 5 uM cisplatin resistant human A2780 cells at 0.5 uM pretreated for 48 hrs followed by 5 uM cisplatin treatment by MTT assay; type: functional
[7] = tested on: KYSE-510; test: Potentiation of 8 uM cisplatin-induced toxicity in 0.5 uM cisplatin resistant human KYSE-510 cells at 0.25 uM pretreated for 48 hrs followed by 0.5 uM cisplatin treatment by MTT assay; type: functional

Cc1cc(C)cc(C(=O)NOCCCCCC(=O)NO)c1 was tested, and the Activity [1] was “Dose-dependent effect”, the Activity [2] was “Dose-dependent effect” and the “fractional inhibitory concentration index (FICI)” value [2] was 0.48. The Activity [3] was “Dose-dependent effect”, the fold change (FC) [3] was 18.8 and the IC50 [4] was 852 nM. The IC50 [5] was 1680 nM, the Activity [6] was “Dose-dependent effect” and the “fractional inhibitory concentration index (FICI)” value [6] was 0.58. The Activity [7] was “Dose-dependent effect” and the “fractional inhibitory concentration index (FICI)” value [7] was 0.18.
